This note sets out measurements from ChEMBL document CHEMBL2062398, “De novo peptide design with C3a receptor agonist and antagonist activities: theoretical predictions and experimental validation” (J Med Chem, 2012).

For assay [1], the target named is T1, C5a anaphylatoxin chemotactic receptor 1 (Homo sapiens) (UniProt P21730).
T1 sequence (whole entry): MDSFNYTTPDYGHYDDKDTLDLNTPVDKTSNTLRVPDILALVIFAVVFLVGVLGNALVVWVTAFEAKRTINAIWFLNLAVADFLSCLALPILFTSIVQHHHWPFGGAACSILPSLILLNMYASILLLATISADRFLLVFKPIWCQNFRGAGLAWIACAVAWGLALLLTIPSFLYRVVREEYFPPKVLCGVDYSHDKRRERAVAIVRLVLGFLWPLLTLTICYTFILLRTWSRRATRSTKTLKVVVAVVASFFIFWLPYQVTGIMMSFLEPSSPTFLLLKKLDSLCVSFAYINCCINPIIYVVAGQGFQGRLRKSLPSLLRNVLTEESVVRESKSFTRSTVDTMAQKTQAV
Description: Antagonist activity at human C5a receptor expressed in RBL-2H3 cells assessed as beta-hexosaminidase activity in cell supernatant up to 1 uM compound preincubated for 10 mins by degranulation assay. It is filed as functional, cell-based. The method in brief:
(§1)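 Human C5aR-transfected RBL-2H3 cells were tested with peptides up to 1 μM. In the agonist mode, β-hexosaminidase secretion was taken relative to 200 nM human C5a. In the antagonist mode, cells were pretreated with peptide for 10 min before C5a was added.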

The target in assay [2] is T1, C5a anaphylatoxin chemotactic receptor 1 (Homo sapiens). Description: Agonist activity at human C5a receptor expressed in RBL-2H3 cells assessed as beta-hexosaminidase activity in cell supernatant up to 1 uM by degranulation assay. It is filed as functional, cell-based. The procedure, abridged:
as §1

In assay [3] the target is T2, C3a anaphylatoxin chemotactic receptor (Homo sapiens) (UniProt Q16581).
T2 sequence (whole entry): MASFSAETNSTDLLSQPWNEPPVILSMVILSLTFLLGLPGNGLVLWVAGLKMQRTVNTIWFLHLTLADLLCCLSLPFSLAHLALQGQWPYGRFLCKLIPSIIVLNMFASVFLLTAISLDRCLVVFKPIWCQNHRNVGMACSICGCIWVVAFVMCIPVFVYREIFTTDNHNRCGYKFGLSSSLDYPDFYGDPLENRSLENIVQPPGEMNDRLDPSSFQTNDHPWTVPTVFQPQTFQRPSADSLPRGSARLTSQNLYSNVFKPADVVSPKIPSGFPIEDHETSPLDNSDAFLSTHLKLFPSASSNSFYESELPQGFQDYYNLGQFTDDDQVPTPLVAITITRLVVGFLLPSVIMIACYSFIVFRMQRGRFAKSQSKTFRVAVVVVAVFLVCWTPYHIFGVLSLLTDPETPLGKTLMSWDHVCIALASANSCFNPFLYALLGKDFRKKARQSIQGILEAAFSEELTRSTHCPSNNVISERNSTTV
Description: Antagonist activity at human C3a receptor expressed in RBL-2H3 cells assessed as inhibition of human recombinant C3a -induced beta-hexosaminidase activity in cell supernatant measuring minimum receptor activity compound preincubated for 10 mins by degranulation assay. It is filed as functional, cell-based. Further details: scale not given: the % may be the effect or the level left. The method in brief: (§2)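 RBL-2H3 cells expressing human C3aR (DMEM, 10% FCS, G-418, 37°C) were pretreated with peptide for 10 min before 200 nM recombinant human C3a or 10 nM FLPLAR was added. β-Hexosaminidase release in supernatant was measured as percent of the agonist-alone response. IC50, calculated minimum and SEM came from iterative curve fitting.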

Assay [4] deals with T2, C3a anaphylatoxin chemotactic receptor (Homo sapiens). Description: Agonist activity at human C3a receptor expressed in RBL-2H3 cells assessed as beta-hexosaminidase activity in cell supernatant by degranulation assay relative to FLPLAR. It is filed as functional, cell-based. The procedure, abridged:
(§3)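 Transfected RBL-2H3 cells kept in DMEM, 10% FCS, 400 mg/liter G-418, 37°C, 5% CO2. Degranulation read as β-hexosaminidase activity in supernatant. Secretion expressed as percent of maximal response to 200 nM recombinant human C3a or 10 nM FLPLAR. EC50, calculated maximum and SEM from iterative curve fitting.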

Assay [5] has the same target. Description: Antagonist activity at human C3a receptor expressed in RBL-2H3 cells assessed as inhibition of FLPLAR-induced beta-hexosaminidase activity in cell supernatant measuring minimum receptor activity compound preincubated for 10 mins by degranulation assay. It is filed as functional, cell-based. The arrangement: scale not given: the % may be the effect or the level left. The procedure, abridged:
as §2

The target is the same in assay [6]. Description: Agonist activity at human C3a receptor expressed in RBL-2H3 cells assessed as beta-hexosaminidase activity in cell supernatant by degranulation assay relative to recombinant human C3a. Format: functional, cell-based. The procedure, abridged:
as §3

In assay [7] the target is T3, C3a anaphylatoxin chemotactic receptor (Homo sapiens, UniProt Q16581).
T3 sequence (Q16581 whole entry): T2 sequence (whole entry)
Description: Antagonist activity at human C3a receptor expressed in RBL-2H3 cells assessed as beta-hexosaminidase activity in cell supernatant compound preincubated for 10 mins by degranulation assay. Format: functional, cell-based.

For assay [8], the target named is T3, C3a anaphylatoxin chemotactic receptor. The assay can be described thus: Agonist activity at human C3a receptor expressed in RBL-2H3 cells assessed as beta-hexosaminidase activity in cell supernatant by degranulation assay. It is filed as functional, cell-based. The method in brief:
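Degranulation read as β-hexosaminidase activity in supernatant. Secretion expressed as percent of maximal response to 200 nM recombinant human C3a or 10 nM FLPLAR. EC50, calculated maximum and SEM from iterative curve fitting.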

In assay [9] the target is T2, C3a anaphylatoxin chemotactic receptor (Homo sapiens). The assay can be described thus: Agonist activity at C3a receptor in dbcAMP differentiated human U937 cells assessed as increase in intracellular calcium using […] staining by microplate reader relative to FLPLAR. It is filed as functional, cell-based. To be noted: U-937. The procedure, abridged:
(§4)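 U937 cells grown in RPMI-1640 with 10% FCS at 37°C, 5% CO2, differentiated 48 h in 1 mM dibutyryl cAMP. Intracellular calcium rise read with Fluo-4 dye on a plate reader.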

The target of assay [10] is T3, C3a anaphylatoxin chemotactic receptor. The assay can be described thus: Agonist activity at C3a receptor in dbcAMP differentiated human U937 cells assessed as increase in intracellular calcium using […] staining by microplate reader. It is filed as functional, cell-based, U-937. The method in brief: as §4

Active and inactive are the calls of the source. No cut-off for these calls is given here.

In the case of Ac-WWDRRWRASKLGLAR-OH, the outcome in assay [1] and in [2] was inactive. Moreover, the figures for the Activity in [3] and in assay [5] were 24% and 48%, respectively. The Emax in assay [4] and in assay [6] was 14% in each case.

As to Ac-WWERRWRASKLGLAR-OH, the result in assay [1] and in assay [2] was inactive. The values for the Activity in assay [3] and in assay [5] were 35% and 61%, respectively. Also, the Emax in assay [4] and in assay [6] was 22% in each case.

As for Ac-WWGKKYRASKLGLAR-OH, the result in [1] and in [2] was inactive. For the same substance, in assay [3], the Activity was 52%. For the same substance, in assay [4], the Emax amounted to 38%.

As to Ac-WWRNRWRENRLGLAR-OH, the result in [1] and in assay [2] was inactive. In addition, the Activity in assay [3] and in assay [5] was 62.5% each time. Besides, the Emax in assay [6] is 62%.

In the case of Ac-WWSRRWRASKLGLAR-OH, the result in [1] and in assay [2] was inactive. The Activity in [3] and in assay [5] was 40% each time. Besides, the Emax in assay [4] and in [6] was 13% each time. Besides, the IC50 in [7] is 63.1 nM. The EC50 in [8] is 148 nM.

Ac-WWTRRWRADKLGLAR-OH: the outcome in assay [1] and in assay [2] was inactive. In addition, the Activity in assay [3] and in [5] was 68% each time. The Emax in [4] worked out at 79%; in [6], 79%; in assay [9] it was 74%. Also, in [7], the IC50 was 4.57 nM. The EC50 in assay [10] was 490 nM; in assay [8], 66.1 nM.

As for Ac-WWTRRWRASKLGLAR-OH, the outcome in assay [1] and in assay [2] was inactive. The Activity in assay [3] and in assay [5] was 47% each time. Besides, the Emax in assay [4] and in assay [6] was 35% in each case. Besides, the IC50 in assay [7] was 50.1 nM. Also, the concentration for a half-maximal effect (EC50) in assay [8] was 195 nM.

For Ac-WWTRRWRGDKLGLAR-OH, the result in assay [1] and in assay [2] was inactive. Further, the Activity in assay [3] and in [5] was 70% each time. In addition, the Emax in [4] was 72%; in assay [6] it was 72%; in assay [9], 81%. For the same substance, the IC50 in assay [7] is 9.12 nM. For the same substance, the EC50 in assay [10] is 794 nM; in assay [8], 25.1 nM.

Take “Ac-WWTRRWRTDKLGLAR-OH [listing 1 of 2 here]”: the half-maximal inhibitory concentration (IC50) in [7] was 5.01 nM. Moreover, the EC50 in assay [8] was 339 nM.

With “Ac-WWTRRWRTDKLGLAR-OH [listing 2 of 2 here]”, the result in assay [1] and in [2] was inactive. For the same substance, the Activity in assay [3] and in assay [5] was 60% each time. Besides, the Emax in assay [4] and in assay [6] was 43% each time.

For “Ac-WWTRRWRTEKLGLAR-OH [listing 1 of 2 here]”, the IC50 in [7] is 7.76 nM. Further, the 50% effective concentration (EC50) in [8] is 708 nM.

Regarding “Ac-WWTRRWRTEKLGLAR-OH [listing 2 of 2 here]”, the outcome in assay [1] and in assay [2] was inactive. Moreover, the Activity in assay [3] and in assay [5] was 60% throughout. The Emax in assay [4] and in [6] was 45% throughout.

Consider “Ac-WWTRRYRASKLGLAR-OH [listing 1 of 2 here]”, for which the IC50 in assay [7] was 23.4 nM. For the same substance, the EC50 in [8] was 1000 nM.

With “Ac-WWTRRYRASKLGLAR-OH [listing 2 of 2 here]”, the outcome in assay [1] and in assay [2] was inactive. The Activity in [3] and in [5] was 42% each time. Moreover, the Emax in assay [4] and in assay [6] was 29% in each case.

H-WWTRRWRASKLGLAR-OH: the result in assay [1] and in assay [2] was inactive. For the same substance, the Emax in assay [4] is 37%. The Activity in [5] stood at 63%.
